# Test results reported in ChEMBL document CHEMBL1155099, “Natural products in parallel synthesis: triazole libraries of nonactic acid” (2008).
# The source made the active and inactive calls. The rule behind the calls is not given here.
# Experiments:
# Bacillus cereus [1] = assay: Antibacterial activity against Bacillus cereus at 1 mM by almar blue dye reduction assay; type: functional, organism-based
# In short: (§1)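 Single-point primary screen at 1 mM using Alamar Blue dye reduction as the growth read-out.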
# Bacillus subtilis [2] = assay: Antibacterial activity against Bacillus subtilis at 1 mM by almar blue dye reduction assay; type: functional, organism-based; in short: as §1
# Staphylococcus aureus = assay: Antibacterial activity against Staphylococcus aureus at 1 mM by almar blue dye reduction assay; type: functional, organism-based; in short: as §1
# Escherichia coli = assay: Antibacterial activity against Escherichia coli at 1 mM by almar blue dye reduction assay; type: functional, organism-based; in short: as §1
# Pseudomonas aeruginosa = assay: Antibacterial activity against Pseudomonas aeruginosa at 1 mM by almar blue dye reduction assay; type: functional, organism-based; in short: as §1
# Candida albicans = assay: Antifungal activity against Candida albicans at 1 mM by almar blue dye reduction assay; type: functional, organism-based; in short: as §1
# Cryptococcus neoformans [3] = assay: Antifungal activity against Cryptococcus neoformans at 1 mM by almar blue dye reduction assay; type: functional, organism-based; in short: as §1
# Saccharomyces cerevisiae [4] = assay: Antifungal activity against Saccharomyces cerevisiae at 1 mM by almar blue dye reduction assay; type: functional, organism-based; in short: as §1
# Bacillus anthracis [5] = assay: Antibacterial activity against Bacillus anthracis by almar blue dye reduction assay; type: functional
# Bacillus anthracis [6] = assay: Antibacterial activity against Bacillus anthracis at 1mM by almar blue dye reduction assay; type: functional, organism-based
# Bacillus subtilis [7] = assay: Antibacterial activity against Bacillus subtilis by almar blue dye reduction assay; type: functional
# In short: (§2)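 Compounds advanced from the 1 mM screen were tested over a dilution series, with a top concentration of 1 mM, using Alamar Blue dye reduction. MIC is the lowest concentration with no dye reduction. Where inhibition was partial with some growth at the top concentration, the value is reported as '>'.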
# Cryptococcus neoformans [8] = assay: Antifungal activity against Cryptococcus neoformans at by almar blue dye reduction assay; type: functional; in short: as §2
# Bacillus cereus [9] = assay: Antibacterial activity against Bacillus cereus by almar blue dye reduction assay; type: functional; in short: as §2
# Saccharomyces cerevisiae [10] = assay: Antifungal activity against Saccharomyces cerevisiae by almar blue dye reduction assay; type: functional; in short: as §2
SMILES,Activity (Bacillus cereus [1]),Activity (Bacillus subtilis [2]),Activity (Staphylococcus aureus),Activity (Escherichia coli),Activity (Pseudomonas aeruginosa),Activity (Candida albicans),Activity (Cryptococcus neoformans [3]),Activity (Saccharomyces cerevisiae [4]),MIC (Bacillus anthracis [5]),Activity (Bacillus anthracis [6]),MIC (Bacillus subtilis [7]),MIC (Cryptococcus neoformans [8]),MIC (Bacillus cereus [9]),MIC (Saccharomyces cerevisiae [10])
C[C@H](C[C@@H]1CC[C@H]([C@@H](C)C(=O)N(C)Cc2ccccc2)O1)n1cc(C#Cc2ccccn2)nn1,inactive,inactive,inactive,inactive,inactive,inactive,inactive,inactive,> 430 µg/mL,,,,,
C[C@H](C[C@@H]1CC[C@H]([C@@H](C)C(=O)N2CCN(CC3CCCO3)CC2)O1)n1cc(C#Cc2ccc(-c3ccccc3)cc2)nn1 (stereo partly specified),inactive,,inactive,inactive,inactive,inactive,inactive,inactive,,inactive,560 µg/mL,,,
CCN(CC)C(=O)[C@H](C)[C@H]1CC[C@@H](C[C@@H](C)n2cc(C#CCOc3cccc(OC)c3OC)nn2)O1,inactive,inactive,inactive,inactive,inactive,inactive,,inactive,,inactive,,480 µg/mL,,
C[C@H](C[C@@H]1CC[C@H]([C@@H](C)C(=O)N2CCN(CC3CCCO3)CC2)O1)n1cc(C#Cc2cccc3ccccc23)nn1 (stereo partly specified),inactive,inactive,inactive,inactive,inactive,inactive,inactive,inactive,263 µg/mL,inactive,790 µg/mL,,260 µg/mL,
"Cc1cccc(NC(=O)OCC#Cc2cn([C@H](C)CC3CCC([C@@H](C)C(=O)N4CCN(CC5CCCO5)CC4)O3)nn2)c1 (single isomer, unassigned)",,inactive,inactive,inactive,inactive,inactive,inactive,inactive,,inactive,,,570 µg/mL,
"CCN(CC)C(=O)[C@H](C)C1CCC(C[C@@H](C)n2cc(C#CCNC(=O)Nc3cccc(C)c3)nn2)O1 (single isomer, unassigned)",inactive,,inactive,inactive,inactive,inactive,inactive,inactive,,inactive,700 µg/mL,,,
CCCCN(CC#Cc1cn([C@H](C)C[C@@H]2CC[C@H]([C@@H](C)C(=O)N3CCN(CC4CCCO4)CC3)O2)nn1)CCCC (stereo partly specified),inactive,,inactive,inactive,inactive,inactive,inactive,inactive,,inactive,820 µg/mL,,,
C[C@H](C[C@@H]1CC[C@H]([C@@H](C)C(=O)N2CCN(CC3CCCO3)CC2)O1)n1cc(C#Cc2ccc(C(F)(F)F)cc2)nn1 (stereo partly specified),inactive,,inactive,inactive,inactive,inactive,inactive,inactive,,inactive,820 µg/mL,,,
C[C@H](C[C@@H]1CC[C@H]([C@@H](C)C(=O)N2CCCC2)O1)n1cc(C#Cc2cccc3ccccc23)nn1,inactive,inactive,inactive,inactive,inactive,inactive,inactive,inactive,,inactive,,,,
C[C@H](C[C@@H]1CC[C@H]([C@@H](C)C(=O)N2CCN(CC3CCCO3)CC2)O1)n1cc(C#CCC2CCCC2)nn1 (stereo partly specified),inactive,inactive,inactive,inactive,inactive,inactive,inactive,inactive,,inactive,,,,
C[C@H](C[C@@H]1CC[C@H]([C@@H](C)C(=O)N2CCN(CC3CCCO3)CC2)O1)n1cc(C#Cc2ccccn2)nn1 (stereo partly specified),inactive,inactive,inactive,inactive,inactive,inactive,inactive,inactive,,inactive,,,,
CCN(CC)C(=O)[C@H](C)[C@H]1CC[C@@H](C[C@@H](C)n2cc(C#Cc3ccc(OC)cc3)nn2)O1,inactive,inactive,inactive,inactive,inactive,inactive,inactive,inactive,,inactive,,,,
C[C@H](C[C@@H]1CC[C@H]([C@@H](C)C(=O)N(C)Cc2ccccc2)O1)n1cc(C#CCC2CCCC2)nn1,,inactive,inactive,inactive,inactive,inactive,,,440 µg/mL,,,219 µg/mL,440 µg/mL,220 µg/mL
"CCOC(=O)C#Cc1cn([C@H](C)CC2CCC([C@@H](C)C(=O)N3CCCC3)O2)nn1 (single isomer, unassigned)",inactive,inactive,inactive,inactive,inactive,inactive,inactive,inactive,,inactive,,,,
CC(C)NC(=O)[C@H](C)[C@H]1CC[C@@H](C[C@@H](C)n2cc(C#Cc3ccccn3)nn2)O1,inactive,inactive,inactive,inactive,inactive,inactive,inactive,inactive,,inactive,,,,
CCN(CC)C(=O)[C@H](C)[C@H]1CC[C@@H](C[C@@H](C)n2cc(C#Cc3ccc(Oc4ccccc4)cc3)nn2)O1,inactive,inactive,inactive,inactive,inactive,inactive,inactive,inactive,,inactive,,,,
C[C@H](C[C@@H]1CC[C@H]([C@@H](C)C(=O)N2CCCC2)O1)n1cc(C#CCOc2ccccc2)nn1,inactive,inactive,inactive,inactive,inactive,inactive,inactive,inactive,,inactive,,,,
"Cc1cccc(NC(=O)NCC#Cc2cn([C@H](C)CC3CCC([C@@H](C)C(=O)N(C)Cc4ccccc4)O3)nn2)c1 (single isomer, unassigned)",inactive,inactive,inactive,inactive,inactive,inactive,inactive,inactive,,inactive,,,,
CCN(CC)C(=O)[C@H](C)[C@H]1CC[C@@H](C[C@@H](C)n2cc(C#CCNCCOC)nn2)O1,inactive,inactive,inactive,inactive,inactive,inactive,inactive,inactive,,inactive,,,,
C[C@H](C[C@@H]1CC[C@H]([C@@H](C)C(=O)N2CCCC2)O1)n1cc(C#Cc2ccc(-c3ccccc3)cc2)nn1,inactive,inactive,inactive,inactive,inactive,inactive,inactive,inactive,,inactive,,,,
C[C@H](C[C@@H]1CC[C@H]([C@@H](C)C(=O)N2CCN(CC3CCCO3)CC2)O1)n1cc(C#CCc2ccccc2)nn1 (stereo partly specified),inactive,inactive,inactive,inactive,inactive,inactive,inactive,inactive,,inactive,,,,
CCCCN(CC#Cc1cn([C@H](C)C[C@@H]2CC[C@H]([C@@H](C)C(=O)NC(C)C)O2)nn1)CCCC,inactive,inactive,inactive,inactive,inactive,inactive,inactive,inactive,,inactive,,,,
